According to ChEMBL document CHEMBL1137301 (J Med Chem, 2006):

Assays:
[1] = biological target: T1, Melatonin receptor type 1A (Homo sapiens, UniProt P48039); experiment: Displacement of 2-[125I]iodomelatonin from human MT1 receptor expressed in NIH3T3 cells; assay type: cell-based
[2] = biological target: T2, Melatonin receptor type 1B (Homo sapiens, UniProt P49286); experiment: Displacement of 2-[125I]iodomelatonin from human MT2 receptor expressed in NIH3T3 cells; assay type: cell-based
T2 sequence (P49286 whole entry): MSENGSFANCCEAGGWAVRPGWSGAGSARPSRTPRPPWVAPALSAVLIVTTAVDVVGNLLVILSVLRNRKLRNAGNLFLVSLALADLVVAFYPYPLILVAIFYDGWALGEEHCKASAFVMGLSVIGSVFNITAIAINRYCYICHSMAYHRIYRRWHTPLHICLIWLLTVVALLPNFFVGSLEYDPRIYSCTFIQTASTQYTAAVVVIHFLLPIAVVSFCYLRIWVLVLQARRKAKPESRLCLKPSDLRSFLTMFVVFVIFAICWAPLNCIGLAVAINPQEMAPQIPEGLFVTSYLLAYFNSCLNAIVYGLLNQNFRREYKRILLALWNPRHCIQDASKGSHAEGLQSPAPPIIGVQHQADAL

[3] = biological target: T3, Melatonin receptor type 1B (Homo sapiens) (UniProt P49286); experiment: Intrinsic activity at human MT2 receptor expressed in NIH3T3 cells assessed as stimulation of [35S]GTP-gamma-S binding relative to MLT; assay type: functional, cell-based
T3 sequence (whole entry): T2 sequence (P49286 whole entry)

[4] = biological target: T1, Melatonin receptor type 1A; experiment: Intrinsic activity at human MT1 receptor expressed in NIH3T3 cells assessed as stimulation of [35S]GTPgammaS binding relative to MLT; assay type: functional, cell-based
[5] = biological target: T1, Melatonin receptor type 1A; experiment: Activity at human MT1 receptor expressed in NIH3T3 cells assessed as inhibition of MLT-stimulated [35S]GTP-gamma-S binding; assay type: functional, cell-based; conditions: filed as partial agonist
[6] = biological target: T3, Melatonin receptor type 1B (Homo sapiens); experiment: (§1) Activity at human MT2 receptor expressed in NIH3T3 cells assessed as inhibition of MLT-stimulated [35S]GTPgammaS binding; assay type: functional, cell-based
Method in brief: (§2)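 Antagonism was measured in [35S]GTPγS binding on human MT2 NIH3T3 membranes (30 min, 30 °C; GDP 50 µM, NaCl 100 mM, MgCl2 3 mM). MLT concentration-response curves were run alone and with antagonist at 1, 10, 100 and 1000 nM.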

[7] = biological target: Melatonin receptor (Homo sapiens) (UniProt P48039+P49286); experiment: Selectivity for human MT2 receptor over MT1 receptor; assay type: protein assay
Method in brief: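 Incubation was 90 min at 37 °C in 50 mM Tris/HCl, pH 7.4, with nonspecific binding defined by 10 µM MLT. Ki came from IC50 via Cheng-Prusoff, mean of at least three runs in duplicate. The ratio compares MT1 and MT2 Ki.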

[8] = biological target: T2, Melatonin receptor type 1B; experiment: as §1; assay type: functional, cell-based; conditions: read-out: pA2 (converted); method in brief: as §2

Chain of Melatonin receptor (Homo sapiens) (P48039 whole entry, looked up, one chain of several): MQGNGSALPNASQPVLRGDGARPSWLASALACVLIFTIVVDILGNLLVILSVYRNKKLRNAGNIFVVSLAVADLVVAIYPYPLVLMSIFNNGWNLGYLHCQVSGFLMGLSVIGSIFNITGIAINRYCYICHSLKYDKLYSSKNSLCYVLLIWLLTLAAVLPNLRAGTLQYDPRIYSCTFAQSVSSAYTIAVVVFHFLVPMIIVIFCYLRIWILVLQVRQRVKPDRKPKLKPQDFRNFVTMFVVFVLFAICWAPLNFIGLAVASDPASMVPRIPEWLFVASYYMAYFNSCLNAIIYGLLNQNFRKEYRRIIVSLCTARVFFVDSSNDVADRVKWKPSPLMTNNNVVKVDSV
T1 sequence (P48039 whole entry): as the sequence (P48039 whole entry, looked up, one chain of several) above

SMILES	Ki [1] [µM]	Ki [2] [µM]	Intrinsic activity [3]	Intrinsic activity [4]	Activity [5]	Activity ([6]; filed as partial agonist)	Selectivity ratio [7]	Activity ([6]; filed as antagonist)	Kb [8] [µM]
CC(=O)NCC=C(c1ccccc1)c1ccccc1	0.513	0.0115	0.19	-0.03					
COc1cccc(/C(=C\CNC(=O)C2CCC2)c2ccccc2)c1	0.257	0.00155	-0.02	-0.04					
CC(=O)NC/C(=C/c1ccccc1)c1ccccc1	3.63	0.525	-0.15	-0.23					
COc1cccc(C(CNC(C)=O)Cc2ccccc2)c1 (configuration not stated)	0.692	0.204	-0.18	-0.23					
COc1cccc(/C(=C/CNC(C)=O)c2ccccc2)c1	0.00269	0.000219	0.38	0.54	Partial agonist	Partial agonist			
COc1cccc(/C(=C\CNC(C)=O)c2ccccc2)c1	0.229	0.00251	0.3	0.45					
CCC(=O)NCCC(c1ccccc1)c1cccc(OC)c1 (racemic)	0.363	0.00501	0.28	0.31					
COc1ccc(Cc2ccccc2)c(CCNC(C)=O)c1	0.0692	0.00603	0.06	0.24					
COc1cccc(C(=CCNC(C)=O)c2cccc(OC)c2)c1	0.0589	0.000275	0.34	0.2	Partial agonist	Partial agonist	214		
CCC(=O)NCCc1cccc(Cc2ccccc2)c1	0.389	0.661	0.48	0.24					
COc1cccc(/C(=C/CNC(=O)C2CCC2)c2ccccc2)c1	0.0933	0.000525	0.13	0.29			178	Antagonist	0.000389
CC(=O)NC/C(=C\c1ccccc1)c1ccccc1	1.2	0.148	0.18	0.11					
CC(=O)NCCC(c1ccccc1)c1ccccc1	4.17	0.141	-0.23	-0.19					
CC(=O)NCC(Cc1ccccc1)c1ccccc1 (configuration not stated)	0.708	0.417	-0.43	-0.3					
CCC(=O)NCC(Cc1ccccc1)c1cccc(OC)c1 (configuration not stated)	0.525	0.191	-0.25	-0.13					
CCCC(=O)NCCC(c1ccccc1)c1cccc(OC)c1 (racemic)	0.55	0.00263	0.27	0.21			209		
COc1cccc(C(CCNC(C)=O)c2ccccc2)c1 (racemic)	2.19	0.00537	0.04	0.24			407		
O=C(NCC=C(c1ccccc1)c1ccccc1)C1CCC1	0.912	0.0132	-0.2	-0.18					
